ChEMBL document CHEMBL1158986, “New antimicrobial filicinic acid derivatives from Hypericum drummondii” (1991)
In brackets after ≈: the same amount, converted by molar mass.

Experiments:
Format in all cases: functional
Staphylococcus aureus = assay: Antimicrobial activity against Staphylococcus aureus after 24 hrs by twofold serial broth dilution technique
Summary of the method: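 S. aureus (ATCC 6538) cultured in eugon broth. Twofold serial broth dilution covering 0.20–100 μg/ml. Incubation at 37° for 24 h. MIC is the lowest concentration with no growth. Streptomycin sulfate served as standard control.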

[1] = test system: Mycolicibacterium smegmatis; assay: Antimicrobial activity against Mycobacterium smegmatis after 48 hrs by twofold serial broth dilution technique
Summary of the method: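 Mycobacterium smegmatis (ATCC 607) grown in eugon broth. Twofold serial broth dilution from 0.20 to 100 μg/ml, tubes kept at 37°, MIC read after 48 h as the lowest concentration preventing growth. Streptomycin sulfate included as standard control.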

Bacillus subtilis = assay: Antimicrobial activity against Bacillus subtilis after 24 hrs by twofold serial broth dilution technique
Summary of the method: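 B. subtilis (ATCC 6633) cultured in eugon broth. MIC by twofold serial broth dilution, compounds tested over 0.20–100 μg/ml. Tubes incubated at 30°, read after 24 h. MIC taken as the lowest concentration inhibiting growth. Streptomycin sulfate as standard control.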

MIC (Staphylococcus aureus) | MIC [1] | MIC (Bacillus subtilis) | Compound
0.39 µg/mL (≈ 0.782 µM) | 3.12 µg/mL (≈ 6.26 µM) | 0.2 µg/mL (≈ 0.401 µM) | CC(=O)C1=C(O)C(C)(CC=C(C)C)C(O)=C(Cc2c(OCC=C(C)C)cc(O)c(C(C)=O)c2O)C1=O (stereo not given) [DRUMMONDIN E]
12.5 µg/mL (≈ 21.5 µM) | 1.56 µg/mL (≈ 2.68 µM) | 0.78 µg/mL (≈ 1.34 µM) | CN[C@@H]1[C@H](O[C@H]2[C@H](O[C@H]3[C@H](O)[C@@H](O)[C@H](N=C(N)N)[C@@H](O)[C@@H]3N=C(N)N)O[C@@H](C)[C@]2(O)C=O)O[C@@H](CO)[C@H](O)[C@H]1O [STREPTOMYCIN]
0.78 µg/mL (≈ 1.57 µM) | 1.56 µg/mL (≈ 3.14 µM) | 0.2 µg/mL (≈ 0.403 µM) | CC(=O)C1=C(O)C(C)(CC=C(C)C)C(O)=C(Cc2c(O)c(C(C)=O)c(O)c3c2OC(C)(C)C=C3)C1=O (stereo not given) [ISODRUMMONDIN D]
0.78 µg/mL (≈ 1.57 µM) | 1.56 µg/mL (≈ 3.14 µM) | 0.39 µg/mL (≈ 0.785 µM) | CC(=O)C1=C(O)C(C)(CC=C(C)C)C(O)=C(Cc2c(O)c3c(c(C(C)=O)c2O)OC(C)(C)C=C3)C1=O (stereo not given) [DRUMMONDIN D]
0.78 µg/mL (≈ 1.56 µM) | 1.56 µg/mL (≈ 3.13 µM) | 0.78 µg/mL (≈ 1.56 µM) | CC(=O)C1=C(O)C(C)(CC=C(C)C)C(O)=C(Cc2c(O)c(CC=C(C)C)c(O)c(C(C)=O)c2O)C1=O (stereo not given) [DRUMMONDIN F]
